# Data reported in ChEMBL document CHEMBL4414551, “Design, Synthesis, and Biological Evaluation of Substituted 4,6-Dihydrospiro[[1,2,3]triazolo[4,5-b]pyridine-7,3'-indoline]-2',5(3H)-dione Analogues as Potent NS4B Inhibitors for the Treatment of Dengue Virus Infection” (J Med Chem, 2019).
# pEC50: −log10 of the molar value.
# How the values were obtained:
# dengue virus type 4 = assay: Antiviral activity against Dengue virus 4 D4MY01-22713 infected in human HuH7 replicon cells expressing Renilla luciferase and neomycin-resistance genes assessed as reduction in viral replication incubated for 48 hrs by luciferase reporter replicon-based assay; assay type: functional, organism-based; conditions: D4MY01-22713, Huh-7, 48 h
# In short: (§1)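 Huh7 cells stably carrying a Renilla luciferase/neomycin-resistance replicon (DENV-1 WestPac, DENV-2 NGC, DENV-3 D3MY05-34640 or DENV-4 D4MY01-22713). Cells seeded at 10k per well and incubated overnight at 37 °C, 5% CO2. Then exposed to 2-fold serial compound dilutions for 48 h, in duplicate. Luciferase read with a live-cell substrate. EC50 from four-parameter logistic fit.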
# dengue virus type 3 = assay: Antiviral activity against Dengue virus 3 D3MY05-34640 infected in human HuH7 replicon cells expressing Renilla luciferase and neomycin-resistance genes assessed as reduction in viral replication incubated for 48 hrs by luciferase reporter replicon-based assay; assay type: functional, organism-based; conditions: D3MY05-34640, Huh-7, 48 h; in short: as §1
# [1] = Cytotoxicity in human HuH7 replicon cells infected with Dengue virus 2 NGC assessed as reduction in cell viability incubated for 48 hrs by Cell-titer-Glo reagent based assay; parameters: species or system Huh-7
# In short: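 Huh7 cells or Huh7 replicon cells plated, then held at 37 °C with 5% CO₂ overnight. Exposed to 2-fold serial compound dilutions for 48 h, in duplicate. Viability read with CellTiter-Glo and normalized to 0.45% DMSO wells set at 100%. CC50 from four-parameter logistic fit.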
# dengue virus type 1 = assay: Antiviral activity against Dengue virus 1 WestPac infected in human HuH7 replicon cells expressing Renilla luciferase and neomycin-resistance genes assessed as reduction in viral replication incubated for 48 hrs by luciferase reporter replicon-based assay; assay type: functional, organism-based; conditions: Huh-7, 48 h; in short: as §1
# dengue virus type 2 = assay: Antiviral activity against Dengue virus 2 NGC infected in human HuH7 replicon cells expressing Renilla luciferase and neomycin-resistance genes assessed as reduction in viral replication incubated for 48 hrs by luciferase reporter replicon-based assay; assay type: functional, organism-based; conditions: Huh-7, 48 h; in short: as §1
Compound,pEC50 (dengue virus type 4),pEC50 (dengue virus type 3),CC50 at 48 h [1] [nM],pEC50 (dengue virus type 1),pEC50 (dengue virus type 2)
CC(C)N1C(=O)[C@]2(CC(=O)N(C(C)C)c3c2nnn3[C@@H](C)c2ccc(Cl)cc2)c2cc(Cl)ccc21,5.52,5.82,> 10000,5.42,< 5.00
C[C@@H](c1ccc(Cl)cc1)n1nnc2c1NC(=O)C[C@]21C(=O)N(Cc2cc(C(C)(C)C)cc(C(C)(C)C)c2)c2ccc(Cl)cc21,5.31,5.23,> 10000,5.34,< 5.00
COCOCCN1C(=O)[C@]2(CC(=O)Nc3c2nnn3[C@@H](C)c2ccc(Cl)cc2)c2cc(Cl)ccc21,< 5.30,7.72,> 10000,< 5.30,7.04
C[C@@H](c1ccc(Cl)cc1)n1nnc2c1NC(=O)C[C@]21C(=O)N(C)c2ccc(Cl)cc21,< 5.30,8.40,> 10000,< 5.30,7.72
C[C@@H](c1ccc(Cl)cc1)n1nnc2c1NC(=O)C[C@]21C(=O)N(CCCCCCCCN(C)C)c2ccc(Cl)cc21,< 5.30,7.38,> 10000,< 5.30,6.31
CCN1C(=O)[C@]2(CC(=O)Nc3c2nnn3[C@@H](C)c2ccc(Cl)cc2)c2cc(Cl)ccc21,< 5.30,8.22,> 10000,5.60,7.62
C[C@@H](c1ccc(Cl)cc1)n1nnc2c1NC(=O)C[C@]21C(=O)N(Cc2ccc(Cl)c(F)c2)c2ccc(Cl)cc21,5.29,6.54,> 10000,5.82,5.40
CCCCCCCCCCN1C(=O)[C@]2(CC(=O)Nc3c2nnn3[C@@H](C)c2ccc(Cl)cc2)c2cc(Cl)ccc21,5.14,5.92,> 10000,5.47,< 5.00
C[C@@H](c1ccc(Cl)cc1)n1nnc2c1NC(=O)C[C@]21C(=O)N(Cc2ccc(F)cc2)c2ccc(Cl)cc21,5.00,7.32,> 10000,5.30,6.80
C[C@@H](c1ccc(Cl)cc1)n1nnc2c1NC(=O)C[C@]21C(=O)N(CCCBr)c2ccc(Cl)cc21,5.49,7.12,> 10000,5.62,6.60
CC(C)N1C(=O)[C@]2(CC(=O)Nc3c2nnn3[C@@H](C)c2ccc(Cl)cc2)c2cc(Cl)ccc21,< 5.30,8.05,> 10000,5.24,7.64
COCCCN1C(=O)C[C@]2(C(=O)Nc3ccc(Cl)cc32)c2nnn([C@@H](C)c3ccc(Cl)cc3)c21,< 5.00,6.04,> 10000,< 5.00,5.06
C[C@@H](c1ccc(Cl)cc1)n1nnc2c1NC(=O)C[C@]21C(=O)N(Cc2ccccc2)c2ccc(Cl)cc21,< 5.30,7.70,> 10000,5.70,6.82
C[C@@H](c1ccc(Cl)cc1)n1nnc2c1NC(=O)C[C@]21C(=O)N(CCN2CCCCC2)c2ccc(Cl)cc21,< 5.30,8.30,> 10000,< 5.30,7.13
CCCCCCN1C(=O)[C@]2(CC(=O)Nc3c2nnn3[C@@H](C)c2ccc(Cl)cc2)c2cc(Cl)ccc21,< 5.30,6.85,> 10000,6.08,6.09
C[C@@H](c1ccc(Cl)cc1)n1nnc2c1N(C)C(=O)C(C)(C)[C@]21C(=O)N(C)c2ccc(Cl)cc21,< 5.30,< 5.30,> 10000,< 5.30,< 5.30
C[C@@H](c1ccc(Cl)cc1)n1nnc2c1NC(=O)C[C@]21C(=O)N(CCCCN(C)C)c2ccc(Cl)cc21,< 5.30,7.42,> 10000,< 5.30,6.72
CCCCN1C(=O)[C@]2(CC(=O)Nc3c2nnn3[C@@H](C)c2ccc(Cl)cc2)c2cc(Cl)ccc21,< 5.30,7.74,> 10000,5.89,7.12
COc1cc(CN2C(=O)[C@]3(CC(=O)Nc4c3nnn4[C@@H](C)c3ccc(Cl)cc3)c3cc(Cl)ccc32)cc(OC)c1,5.13,6.10,> 10000,5.47,5.51
C[C@@H](c1ccc(Cl)cc1)n1nnc2c1NC(=O)C[C@]21C(=O)N(Cc2ccncc2)c2ccc(Cl)cc21,< 5.30,7.60,> 10000,< 5.30,7.14

Compound,pEC50 (dengue virus type 4),pEC50 (dengue virus type 3),CC50 at 48 h [1] [nM],pEC50 (dengue virus type 1),pEC50 (dengue virus type 2)
Cc1ccc(CN2C(=O)[C@]3(CC(=O)Nc4c3nnn4[C@@H](C)c3ccc(Cl)cc3)c3cc(Cl)ccc32)cn1,< 5.30,7.96,> 10000,< 5.30,6.82
C[C@@H](c1ccc(Cl)cc1)n1nnc2c1NC(=O)C[C@]21C(=O)N(CCCCCl)c2ccc(Cl)cc21,< 5.30,7.72,> 10000,< 5.30,7.14
CC(C)CN1C(=O)[C@]2(CC(=O)Nc3c2nnn3[C@@H](C)c2ccc(Cl)cc2)c2cc(Cl)ccc21,< 5.30,7.70,> 10000,5.89,6.82
C[C@@H](c1ccc(Cl)cc1)n1nnc2c1NC(=O)C[C@]21C(=O)N(CCCCCCCCCCN(C)C)c2ccc(Cl)cc21,5.46,7.01,> 10000,5.57,5.46
COCCCN1C(=O)[C@]2(CC(=O)Nc3c2nnn3[C@@H](C)c2ccc(Cl)cc2)c2cc(Cl)ccc21,< 5.30,8.05,> 10000,< 5.30,7.40
C[C@@H](c1ccc(Cl)cc1)n1nnc2c1NC(=O)C[C@]21C(=O)N(CCN2CCC2)c2ccc(Cl)cc21,< 5.30,8.15,> 10000,< 5.30,7.17
C[C@@H](c1ccc(Cl)cc1)n1nnc2c1NC(=O)C[C@]21C(=O)N(CC(=O)O)c2ccc(Cl)cc21,–,–,> 10000,–,5.62
C[C@@H](c1ccc(Cl)cc1)n1nnc2c1NC(=O)C[C@]21C(=O)N(CCF)c2ccc(Cl)cc21,< 5.30,8.05,> 10000,< 5.30,7.42
C[C@@H](c1ccc(Cl)cc1)n1nnc2c1NC(=O)C[C@]21C(=O)N(CCCCCCCCBr)c2ccc(Cl)cc21,–,–,> 10000,–,< 5.30
COC(=O)CN1C(=O)[C@]2(CC(=O)Nc3c2nnn3[C@@H](C)c2ccc(Cl)cc2)c2cc(Cl)ccc21,< 5.30,7.96,> 10000,< 5.30,7.11
C[C@@H](c1ccc(Cl)cc1)n1nnc2c1NC(=O)C[C@]21C(=O)N(CC2CC2)c2ccc(Cl)cc21,< 5.30,7.77,> 10000,5.51,6.96
C[C@@H](c1ccc(Cl)cc1)n1nnc2c1NC(=O)C[C@]21C(=O)N(CCN(C)CCS(C)(=O)=O)c2ccc(Cl)cc21,< 5.30,7.74,> 10000,< 5.30,7.11
C[C@@H](c1ccc(Cl)cc1)n1nnc2c1NC(=O)C[C@]21C(=O)N(CCCCCCBr)c2ccc(Cl)cc21,–,–,> 10000,–,5.52
C#CCN1C(=O)[C@]2(CC(=O)Nc3c2nnn3[C@@H](C)c2ccc(Cl)cc2)c2cc(Cl)ccc21,< 5.30,8.52,> 10000,< 5.30,7.16
CC(C)N1C(=O)C[C@]2(C(=O)Nc3ccc(Cl)cc32)c2nnn([C@@H](C)c3ccc(Cl)cc3)c21,5.36,6.51,> 10000,5.68,6.07
CC#CCN1C(=O)[C@]2(CC(=O)Nc3c2nnn3[C@@H](C)c2ccc(Cl)cc2)c2cc(Cl)ccc21,< 5.30,7.70,> 10000,< 5.30,7.20
C[C@@H](c1ccc(Cl)cc1)n1nnc2c1NC(=O)C[C@]21C(=O)N(Cc2ccc(Cl)nc2)c2ccc(Cl)cc21,< 5.30,8.22,> 10000,< 5.30,7.11
C[C@@H](c1ccc(Cl)cc1)n1nnc2c1NC(=O)C[C@]21C(=O)N(Cc2ccc(Cl)cc2)c2ccc(Cl)cc21,5.19,6.70,> 10000,5.66,5.48
C[C@@H](c1ccc(Cl)cc1)n1nnc2c1NC(=O)C[C@]21C(=O)N(CCN2CCN(C)CC2)c2ccc(Cl)cc21,< 5.30,7.52,> 10000,< 5.30,6.52
